The test system of assay [1] is U87, T98 and bEnd.3 cells. Briefly: PrestoBlue cell viability screen, cell line not given. The following applies: BEND3, 120 h. The class given is cell-based. The essentials:
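bEnd.3 cells, grown in DMEM with 10% FBS and 2 mM L-glutamine, seeded at 1 × 10^4 per well. After 48 h at 37 °C/5% CO2 the medium was replaced and 20× compound dilutions in DMEM added (3–30 μM 3-point or 0.03–30 μM semi-log 7-point). DMSO 0.1% v/v served as untreated control. After 5 d, PrestoBlue was added for 60–90 min (ex 540/em 590 nm). EC50 came from a four-parameter logistic fit, minimum constrained to zero, normalised to untreated cells.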

For assay [2], the system named is T98 cells. As to the kind of experiment: PrestoBlue dose–response cell viability assay, 5 d. The format is cell-based, human. Conditions: T98 versus U87 and bEnd.3, 3-point screen.
The target in assay [3] is LCK (Homo sapiens, UniProt P06239). Briefly: Z′-LYTE kinase inhibition. The following applies: 3-point dose–response (0.1, 1, 10 μM), ATP Km app. The format is biochemical. The essentials:
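Z′-LYTE FRET assay: a peptide substrate tagged with a FRET pair, with protease cleavage distinguishing phospho from non-phospho peptide, read ratiometrically. Wild-type kinase was tested at 0.1, 1 and 10 μM in duplicate, with 1% DMSO and ATP at apparent Km. 100% inhibition was set without ATP; 0% used a synthetically phosphorylated substrate peptide. IC50 came from the dose-response curve.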

For assay [4], the system named is U87 cells. Briefly: PrestoBlue dose–response cell viability assay, 5 d. The class given is cell-based, human. The following applies: U87, 3-point screen.

LCK, sequence (P06239 whole entry): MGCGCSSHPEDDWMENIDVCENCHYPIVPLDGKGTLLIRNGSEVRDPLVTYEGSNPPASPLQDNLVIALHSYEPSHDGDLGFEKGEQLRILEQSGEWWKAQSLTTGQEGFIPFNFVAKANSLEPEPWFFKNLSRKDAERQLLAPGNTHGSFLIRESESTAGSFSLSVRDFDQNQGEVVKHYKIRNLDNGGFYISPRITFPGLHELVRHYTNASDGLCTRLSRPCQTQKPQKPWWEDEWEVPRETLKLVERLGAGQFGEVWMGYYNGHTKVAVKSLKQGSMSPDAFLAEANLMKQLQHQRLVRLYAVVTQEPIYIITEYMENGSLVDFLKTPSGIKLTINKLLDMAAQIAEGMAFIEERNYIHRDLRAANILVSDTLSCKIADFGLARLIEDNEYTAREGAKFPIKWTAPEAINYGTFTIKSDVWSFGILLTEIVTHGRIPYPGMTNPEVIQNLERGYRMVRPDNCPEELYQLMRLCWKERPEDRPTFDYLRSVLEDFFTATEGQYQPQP

Take `CC1CCN(CC#Cc2nn(CC3CCCC3)c3ncnc(N)c23)CC1` [A3]: the EC50 in assay [1] was < 30 µM.
With `CNc1ncc2c(C#CCN3CCC(NC(C)=O)CC3)nn(CC3CCCC3)c2n1` [B16], the antiproliferative selectivity profile entry in assay [2] is on record as “selective antiproliferative profile against the T98 cell line”.
The same measure, in the same setting: under `CNc1ncc2c(C#CCN3CCCCCC3)nn(CC3CCCC3)c2n1` [B21] stands “selective antiproliferative profile against the T98 cell line”; under `CCOC(=O)C1CCN(CC#Cc2nn(CC3CCCC3)c3nc(NC)ncc23)CC1` [B22], “selective antiproliferative profile against the T98 cell line”.
Still for that read-out and setting: next, `CCOC(=O)N1CCN(CC#Cc2nn(CC3CCCC3)c3nc(NC)ncc23)CC1` [B23]: “selective antiproliferative profile against the T98 cell line”.
Turning to `CN(C)C1CCN(CC#Cc2nn(C3CCCC3)c3nc(NCc4ccccc4)ncc23)C1` (stereo not shown) [B58, N-Benzyl-1-cyclopentyl-3-(3-(3-(dimethylamino)pyrrolidine-1-yl)prop-1-yn-1-yl)-1H-pyrazolo[3,4-d]pyrimidin-6-amine], in assay [3], it took 2.27 µM to reach half-maximal inhibition (IC50).
As to `Cn1nnc2c(C(N)=O)ncn2c1=O` [TMZ, temozolomide], in assay [4], the antiproliferative activity entry is reported as “some level of antiproliferative activity”.

For orientation: EC50 means the concentration that produces a half-maximal response. The low end stands for greater potency, the high end for weaker potency. As usually defined, the IC50 is the midpoint of a concentration-inhibition curve. Lower therefore signals higher potency.

These data come from publication PMC10718585 (RSC Medicinal Chemistry, 2023).
